Source: paper PMC11995402 (ACS infectious diseases, 2025)
≈ marks a conversion by molar mass, not a printed value. Where two headings read alike, the source gives them in different places.

Legend:
T. muris [1] = experiment: adult whipworm whole-worm motility inhibition assay; assay type: cell-based, Trichuris muris; conditions: for IC50: motility
A. ceylanicum [2] = experiment: adult hookworm whole-worm motility inhibition assay; assay type: cell-based, Ancylostoma ceylanicum; conditions: motility
PIM-3 = PIM-3 (Homo sapiens, UniProt Q86V86); experiment: SelectScreen kinase panel, PIM-3; assay type: biochemical; conditions: 500 nM
AAK1 = AAK1 (Homo sapiens, UniProt Q2M2I8); experiment: SelectScreen kinase panel, AAK1; assay type: biochemical; conditions: 500 nM
AAK1, sequence (Q2M2I8 whole entry): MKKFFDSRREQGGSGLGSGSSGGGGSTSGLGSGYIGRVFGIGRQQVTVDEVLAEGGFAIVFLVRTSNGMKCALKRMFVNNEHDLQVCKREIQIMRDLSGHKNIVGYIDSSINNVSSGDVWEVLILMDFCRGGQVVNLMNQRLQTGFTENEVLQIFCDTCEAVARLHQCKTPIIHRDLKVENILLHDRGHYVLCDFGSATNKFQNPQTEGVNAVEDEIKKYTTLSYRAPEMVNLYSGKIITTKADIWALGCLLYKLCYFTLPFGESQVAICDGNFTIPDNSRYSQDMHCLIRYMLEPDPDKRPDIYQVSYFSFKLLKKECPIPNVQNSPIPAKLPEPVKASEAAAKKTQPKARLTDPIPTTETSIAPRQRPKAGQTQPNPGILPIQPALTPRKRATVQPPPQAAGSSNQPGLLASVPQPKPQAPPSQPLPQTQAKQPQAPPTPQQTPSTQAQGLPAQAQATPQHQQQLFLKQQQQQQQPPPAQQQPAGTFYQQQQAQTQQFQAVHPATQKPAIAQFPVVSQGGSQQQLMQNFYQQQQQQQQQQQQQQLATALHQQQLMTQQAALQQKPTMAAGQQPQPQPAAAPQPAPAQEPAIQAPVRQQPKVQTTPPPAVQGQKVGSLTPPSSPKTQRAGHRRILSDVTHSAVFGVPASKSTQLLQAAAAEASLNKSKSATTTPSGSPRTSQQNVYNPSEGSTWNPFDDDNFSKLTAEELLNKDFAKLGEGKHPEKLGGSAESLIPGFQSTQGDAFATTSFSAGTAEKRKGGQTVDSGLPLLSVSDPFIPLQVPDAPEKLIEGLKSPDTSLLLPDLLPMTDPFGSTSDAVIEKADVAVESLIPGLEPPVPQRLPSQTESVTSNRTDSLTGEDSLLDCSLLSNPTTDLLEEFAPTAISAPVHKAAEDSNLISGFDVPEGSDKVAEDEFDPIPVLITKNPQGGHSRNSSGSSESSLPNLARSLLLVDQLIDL

MYLK4 = target: T1, MYLK4 (Homo sapiens, UniProt Q86YV6); experiment: SelectScreen kinase panel, MYLK4; assay type: biochemical; conditions: 500 nM
T1 sequence (Q86YV6 1-388): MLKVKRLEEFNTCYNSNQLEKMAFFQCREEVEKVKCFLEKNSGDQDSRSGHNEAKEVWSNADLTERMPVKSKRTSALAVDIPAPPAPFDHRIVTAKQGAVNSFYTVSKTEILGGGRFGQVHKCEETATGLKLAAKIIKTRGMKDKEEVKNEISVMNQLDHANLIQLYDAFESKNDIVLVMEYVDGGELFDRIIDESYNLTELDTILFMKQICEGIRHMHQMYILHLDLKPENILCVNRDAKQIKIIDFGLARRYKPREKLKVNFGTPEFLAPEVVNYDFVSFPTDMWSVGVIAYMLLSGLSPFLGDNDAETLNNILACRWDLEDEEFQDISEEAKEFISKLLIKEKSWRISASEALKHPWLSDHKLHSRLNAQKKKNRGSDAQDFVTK

STK17A = target: T2, STK17A (Homo sapiens, UniProt Q9UEE5); experiment: SelectScreen kinase panel, STK17A; assay type: biochemical; conditions: 500 nM
T2 sequence (Q9UEE5 1-414): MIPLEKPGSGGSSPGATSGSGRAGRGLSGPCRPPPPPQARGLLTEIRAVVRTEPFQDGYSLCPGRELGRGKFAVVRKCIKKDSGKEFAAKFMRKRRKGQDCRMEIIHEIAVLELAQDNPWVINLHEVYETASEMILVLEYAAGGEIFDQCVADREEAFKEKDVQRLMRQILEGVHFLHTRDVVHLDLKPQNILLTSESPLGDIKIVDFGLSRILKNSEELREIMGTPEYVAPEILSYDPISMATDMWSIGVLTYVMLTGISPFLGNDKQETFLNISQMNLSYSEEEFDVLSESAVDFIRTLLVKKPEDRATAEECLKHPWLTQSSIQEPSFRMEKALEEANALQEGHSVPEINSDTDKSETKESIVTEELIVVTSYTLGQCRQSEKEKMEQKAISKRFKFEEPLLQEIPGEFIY

GSG2 (haspin) = target: T3, GSG2 (haspin) (Homo sapiens, UniProt Q8TF76); experiment: SelectScreen kinase panel, GSG2; assay type: biochemical; conditions: 500 nM
T3 sequence (Q8TF76 1-798): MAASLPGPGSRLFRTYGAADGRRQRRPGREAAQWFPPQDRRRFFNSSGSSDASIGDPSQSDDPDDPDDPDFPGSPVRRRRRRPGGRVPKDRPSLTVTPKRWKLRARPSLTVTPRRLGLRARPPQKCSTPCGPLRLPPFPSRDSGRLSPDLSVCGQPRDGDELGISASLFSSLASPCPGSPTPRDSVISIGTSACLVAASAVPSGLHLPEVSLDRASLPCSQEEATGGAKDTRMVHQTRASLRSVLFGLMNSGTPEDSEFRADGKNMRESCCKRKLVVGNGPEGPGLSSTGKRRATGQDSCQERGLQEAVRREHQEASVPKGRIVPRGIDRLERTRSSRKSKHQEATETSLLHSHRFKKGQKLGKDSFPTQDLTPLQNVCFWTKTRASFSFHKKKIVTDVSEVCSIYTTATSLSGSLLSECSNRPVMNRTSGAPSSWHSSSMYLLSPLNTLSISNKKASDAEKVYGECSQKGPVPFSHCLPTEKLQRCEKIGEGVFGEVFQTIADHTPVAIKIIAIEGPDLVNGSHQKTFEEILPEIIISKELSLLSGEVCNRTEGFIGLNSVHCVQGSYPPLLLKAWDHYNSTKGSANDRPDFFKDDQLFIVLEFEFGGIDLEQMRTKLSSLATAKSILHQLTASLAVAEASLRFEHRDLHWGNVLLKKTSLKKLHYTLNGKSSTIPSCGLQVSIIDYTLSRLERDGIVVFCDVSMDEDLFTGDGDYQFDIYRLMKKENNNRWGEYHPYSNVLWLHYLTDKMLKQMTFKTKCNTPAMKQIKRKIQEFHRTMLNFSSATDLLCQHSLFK

MAPK15 (ERK7) = target: T4, MAPK15 (ERK7) (Homo sapiens, UniProt Q8TD08); experiment: SelectScreen kinase panel, MAPK15; assay type: biochemical; conditions: 500 nM
T4 sequence (Q8TD08 1-544): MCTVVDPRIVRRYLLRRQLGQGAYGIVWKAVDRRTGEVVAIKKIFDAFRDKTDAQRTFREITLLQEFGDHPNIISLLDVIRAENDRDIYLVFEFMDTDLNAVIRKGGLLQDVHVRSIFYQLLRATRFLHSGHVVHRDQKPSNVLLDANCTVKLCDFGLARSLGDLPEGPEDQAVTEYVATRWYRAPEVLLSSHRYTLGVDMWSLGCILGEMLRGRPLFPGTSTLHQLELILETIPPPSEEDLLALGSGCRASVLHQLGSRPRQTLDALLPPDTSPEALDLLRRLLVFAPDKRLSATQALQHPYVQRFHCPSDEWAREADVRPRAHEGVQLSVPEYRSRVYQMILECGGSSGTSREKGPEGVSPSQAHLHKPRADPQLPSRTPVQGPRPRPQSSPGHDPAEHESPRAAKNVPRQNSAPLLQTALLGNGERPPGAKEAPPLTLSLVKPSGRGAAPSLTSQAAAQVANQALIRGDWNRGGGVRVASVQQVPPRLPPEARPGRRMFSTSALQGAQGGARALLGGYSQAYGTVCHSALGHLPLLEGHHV

[3] = kinetic solubility in simulated gastric and intestinal fluid; assay type: physicochemical
T. muris [4] = test system: T. muris; set-up: species or system mice; conditions: mouse, in vivo, po, 100 mg/kg/day
A. ceylanicum [5] = experiment: in vivo efficacy in A. ceylanicum-infected hamsters; conditions: 100 mg/kg/day for three days, oral
whipworms = experiment: whipworm motility recovery after drug removal; assay type: cell-based; conditions: 60 μM for 24 h, motility recorded 4 and 24 h after removal
Summary of the method: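 Adult T. muris harvested 35 days post-inoculation from Stat6−/− mice, one worm per well in RPMI 1640 (pH 7.2) with 5% FBS, penicillin, streptomycin and amphotericin, at 37 °C and 5% CO2. Worms were exposed to test compound for 24 h, washed, and moved to fresh drug-free medium. Motility inhibition was scored relative to DMSO (0%) after exposure and again 4 and 24 h later.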

MDR1-MDCK II cells = conditions: MDCK-MDR1
HepG2 cells = experiment: HepG2 MTT viability assay; conditions: read-out: HEPG2 cells CC50 μM (95% CI) 24 h; MTT viability, 24 h

For `CN1CCCN(C(=O)c2cccc(-c3ccc(/C=C4/C(=O)Nc5ccc(Cl)cc54)o3)c2)CC1` [CX-6258], the “worm motility inhibition (in words)” value (T. muris [1]; adult T. muris, 30 μM (Figure 1)) was “excellent inhibition”, the motility inhibition (T. muris [1]; adult T. muris, 30 μM, relative to DMSO controls) was 100% and the IC50 (T. muris [1]; read-out: T. muris IC50 μM (95% CI) 24 h, 24 h) was 17.8 µM. For the same compound, the IC50 (T. muris [1]; read-out: T. muris IC50 μM (95% CI) 48 h, 48 h) was 14.7 µM, the IC50 (A. ceylanicum [2]; read-out: A. ceylanicum IC50 μM (95% CI) 24 h, 24 h) was 31.6 µM and the IC50 (A. ceylanicum [2]; read-out: A. ceylanicum IC50 μM (95% CI) 48 h, 48 h) was 5.5 µM. The “kinase inhibition PIM-3” value (PIM-3) was “over 80%”, the “kinase inhibition AAK1” value (AAK1) was “over 80%” and the “kinase inhibition MYLK4” value (MYLK4) was “over 80%”. The “kinase inhibition STK17A” value (STK17A) was “over 80%”, the “kinase inhibition GSG2 (haspin)” value (GSG2 (haspin)) was “over 80%” and the “kinase inhibition MAPK15 (ERK7)” value (MAPK15 (ERK7)) was “over 80%”. The “kinetic solubility μM” value ([3]; SGF (pH = 1.2)) was 151 µM (≈ 69.8 µg/mL), the “kinetic solubility μg/mL” value ([3]; SGF (pH = 1.2)) was 69.7 µg/mL (≈ 151 µM) and the “times more soluble in SGF than in SIF” value ([3]; SGF pH 1.2 versus SIF pH 6.8) was “approximately 30 times”. The “kinetic solubility μM” value ([3]; SIF (pH = 6.8)) was 5.05 µM (≈ 2.33 µg/mL), the “kinetic solubility μg/mL” value ([3]; SIF (pH = 6.8)) was 2.33 µg/mL (≈ 5.04 µM) and the “health, vitality and body weight of treated animals” value (T. muris [4]) was “did not affect the visually observed health and vitality of treated animals, nor were any changes in body weight”. The “reduction of egg number or worm burden (in words)” value (A. ceylanicum [5]) was “did not reduce egg number or worm burden”, the “recovery of whipworm motility after removing the drug” value (whipworms) was “no recovery in whipworm motility” and the “Rank Papp” value (MDR1-MDCK II cells) was “low”. The “mean Papp A to B” value (MDR1-MDCK II cells) was 0.049 10^−6 cm/s, the “mean Papp B to A” value (MDR1-MDCK II cells) was 0.0897 10^−6 cm/s and the “mean solution recovery % A to B” value (MDR1-MDCK II cells) was 5.4%. The “mean solution recovery % B to A” value (MDR1-MDCK II cells) was 20.2% and the CC50 (HepG2 cells) was 37.5 µM.
